Experimental findings from ChEMBL document CHEMBL1123758, “Thromboxane synthetase inhibitors and antihypertensive agents. 3. N-[(1H-imidazol-1-yl)alkyl]heteroaryl amides as potent enzyme inhibitors” (J Med Chem, 1987) are described below.

Activity calls are given as the source filed them.

Assay [1] concerns the target T1, Thromboxane-A synthase (Rattus norvegicus, UniProt P49430).
T1 sequence (P49430 whole entry): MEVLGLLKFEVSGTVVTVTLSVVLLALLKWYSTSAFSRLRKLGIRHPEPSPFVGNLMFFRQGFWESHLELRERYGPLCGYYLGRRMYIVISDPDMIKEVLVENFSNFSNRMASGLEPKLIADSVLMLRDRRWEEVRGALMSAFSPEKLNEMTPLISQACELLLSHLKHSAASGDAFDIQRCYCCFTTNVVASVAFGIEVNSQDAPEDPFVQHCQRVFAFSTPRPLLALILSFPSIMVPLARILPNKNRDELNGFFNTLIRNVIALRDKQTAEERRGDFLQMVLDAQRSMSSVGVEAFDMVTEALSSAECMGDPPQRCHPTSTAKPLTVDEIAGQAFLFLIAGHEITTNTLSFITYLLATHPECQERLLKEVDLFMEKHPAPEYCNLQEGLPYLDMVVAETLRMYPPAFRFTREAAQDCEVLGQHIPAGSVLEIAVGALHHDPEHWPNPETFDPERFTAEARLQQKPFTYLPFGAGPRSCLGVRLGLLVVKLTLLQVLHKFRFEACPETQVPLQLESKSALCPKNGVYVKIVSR
Kind of assay: Inhibition of thromboxane formation at a concentration of 10e -6 M.

For assay [2], the target named is T2, Thromboxane-A synthase (Rattus norvegicus) (UniProt P49430).
T2 sequence (whole entry): T1 sequence (P49430 whole entry)
Kind of assay: Inhibition of thromboxane formation at a concentration of 10e -4 M. A digest of the protocol:
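Washed SHR platelets in oxygenated Krebs phosphate buffer pH 7.4, (4.5-6.0) × 10^4 platelets/µL, with drug or vehicle, 10 min at 37 °C. Stopped on ice with citric acid. TXB2 in the supernatant was measured by direct RIA. Boiled-sample blanks were subtracted, then percent inhibition of TXB2 formation was calculated. Replicate number varies by entry.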

The test system of assay [3] is Rattus norvegicus. Briefly: Antihypertensive activity was measured in spontaneously hypertensive rats (SHR) at 100 mg/kg peroral dose (2 days); NA denotes inactive. More on the design: dose 100 mg/kg. In kind it is functional, organism-based. An outline of the steps:
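Male 16-week-old Okamoto SHR, mean arterial pressure about 170 mmHg. Dosed by gavage at 100 mg/kg (or less) as a suspension in 2% preboiled starch, with 0.9% NaCl loading at 25 mL/kg. A second identical dose without saline was given 24 h later. Mean arterial pressure was read at 28 h, using one to three rats. Active if ≤116 mmHg in one rat or a two-rat average ≤122 mmHg.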

Assay [4] deals with T2, Thromboxane-A synthase (Rattus norvegicus). Particulars: at 100 µM.
Assay [5] has as its system Rattus norvegicus. Kind of assay: Antihypertensive activity was measured in spontaneously hypertensive rats (SHR) at 100 mg/kg peroral dose (2 days); active. It counts as functional, organism-based. Also on record: dose 100 mg/kg. An outline of the steps: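 Male Okamoto SHR, 16 weeks old, mean arterial pressure about 170 mmHg. Compound suspended in 2% preboiled starch at 50 mg/mL and given by gavage at 100 mg/kg or less with 0.9% NaCl loading (25 mL/kg). An identical dose without saline followed 24 h later. Mean arterial pressure was read 28 h after the first dose in one to three rats. Active: one rat ≤116 mmHg, or mean of two ≤122 mmHg.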

The IC50 is the midpoint of a concentration-inhibition curve. Usually inhibition stands for the share of the control response that was lost under treatment. Read a high inhibition as strong suppression. `O=C(NCCCCCn1ccnc1)c1ccc(Cl)nc1` displayed an IC50 in assay [1] of 3 µM. In assay [2], this compound came in with an inhibition of 100%.

Take `O=C(NCCCn1ccnc1)c1cc(Br)c(Br)s1`: the result in assay [3] was inactive. The compound also showed an IC50 in assay [1] of 0.4 µM. The compound further registered an inhibition in assay [4] of 100%.

On to `O=C(NCCCCn1ccnc1)c1ccc(Cl)s1`, for which 0.2 µM corresponded to half-maximal inhibition in assay [1] (IC50). In addition, the inhibition in assay [4] was 99%.

Turning to `Cc1cn(CCCNC(=O)c2ccc(Cl)nc2)cn1`, the inhibition in assay [2] is 86%.

With `O=C(NCCCCn1ccnc1)c1sc2ccccc2c1Cl`, the outcome in assay [3] was inactive. For the same compound, the inhibition in assay [4] came out at 91%.

Turning to `O=C(NCCCCn1ccnc1)c1cc2ccccc2[nH]1`, the result in assay [3] was inactive. Also, 0.04 µM corresponded to half-maximal inhibition in assay [1] (IC50). Further, the inhibition in assay [4] came to 100%.

Regarding `O=C(NCCCn1ccnc1)c1sc2ccccc2c1Cl`, the IC50 in assay [1] came to 0.3 µM. Also, the inhibition in assay [4] came to 100%.

Compound `Cc1nccn1CCCNC(=O)c1ccc(Cl)nc1` gave an inhibition in assay [2] of 44%.

`O=C(NC/C=C/Cn1ccnc1)c1ccc(Cl)s1`: in assay [3], the result was inactive. This compound yielded an inhibition in assay [4] of 100%.

For `O=C(NCCCCn1cncn1)c1ccc(Cl)s1`, in assay [3], the result was inactive. For the same compound, the inhibition in assay [4] worked out at 83%.

Regarding `O=C(NCCCCn1cncn1)c1ccco1`, in assay [3], the outcome was inactive. This compound also gave an inhibition in assay [4] of 22%.

`Cc1cn(CCCNC(=O)c2cc3ccccc3n2C)cn1`: in assay [3], the outcome was inactive. Moreover, the inhibition in assay [4] was found to be 85%.

On to `O=C(NCCCCCCCCn1ccnc1)c1ccc(Cl)s1`, for which half-maximal inhibition in assay [1] (IC50) was put at 0.07 µM. The inhibition in assay [2] is 96%.

For the compound `CC(CCNC(=O)c1ccc(Cl)s1)n1ccnc1` (stereo unspecified), the IC50 in assay [1] is 2 µM. In addition, the inhibition in assay [4] came out at 100%.

On to `O=C(NCCCn1ccnc1)c1sc2cc(F)ccc2c1Cl`, for which the outcome in assay [3] was inactive. The compound also came in with an inhibition in assay [4] of 96%.

With `Cc1ccc(C(=O)NCCCn2ccnc2)s1`, in assay [3], the result was inactive. In assay [1], this compound yielded an IC50 of 1.3 µM. The same compound displayed an inhibition in assay [4] of 96%.

Regarding `O=C(NCCCn1cncn1)c1cc2ccccc2o1`, in assay [3], the outcome was inactive. Besides, the inhibition in assay [4] was found to be 84%.

Take `CC(CCNC(=O)c1cc2cc(Cl)ccc2[nH]1)n1ccnc1` (stereo unspecified): it took 0.05 µM to reach half-maximal inhibition in assay [1] (IC50). In assay [4], the inhibition amounted to 98%.

In turn, `CC(CNC(=O)c1cc2cc(Cl)ccc2[nH]1)Cn1ccnc1` (stereo unspecified) gave an inhibition in assay [4] of 100%.

`O=C(NCCCCn1ccnc1)c1ccc(Cl)nc1`: the IC50 in assay [1] worked out at 8 µM. For the same compound, the inhibition in assay [2] amounted to 94%.

On to `O=C(NCCCn1cncn1)c1ccc(Cl)s1`, for which the result in assay [3] was inactive. Besides, in assay [4], the inhibition came out at 64%.

Take `O=C(NCCn1ccnc1)c1ccco1`: the inhibition in assay [4] was 65%.

Consider `Cc1cn(CCCNC(=O)c2ccc(Cl)s2)cn1`, for which, in assay [3], the result was inactive. Also, the inhibition in assay [4] is 95%.

On to `O=C(NCCCn1ccnc1)c1ccc([N+](=O)[O-])o1`, for which the outcome in assay [5] was Active. Further, the inhibition in assay [4] was 64%.

`O=C(NCCCCCn1ccnc1)c1ccc(Cl)s1`: the result in assay [3] was inactive. The IC50 in assay [1] turned out to be 0.2 µM. The compound further showed an inhibition in assay [4] of 100%.

Compound `Cc1nccn1CCCNC(=O)c1ccc(Cl)s1` returned an inhibition in assay [4] of 78%.

For `O=C(NCCCCn1ccnc1)c1cc2cc(Cl)ccc2[nH]1`, the inhibition in assay [4] came out at 100%.

Take `O=C(NCCCCCn1cncn1)c1ccc(Cl)s1`: the outcome in assay [3] was inactive. This compound also displayed an inhibition in assay [4] of 100%.

On to `O=C(NCCCn1ccnc1)c1cc2cc(Cl)ccc2[nH]1`, for which the outcome in assay [3] was inactive. Moreover, in assay [4], the inhibition is 95%.

`O=C(NCCCCn1ccnc1)c1cccs1` showed an IC50 in assay [1] of 3 µM. This compound also came in with an inhibition in assay [4] of 95%.

With `COc1ccc2[nH]c(C(=O)NCCCn3ccnc3)cc2c1`, in assay [3], the result was inactive. The inhibition in assay [4] was found to be 96%.

As for `O=C(NCCCn1cncn1)c1cccs1`, in assay [3], the outcome was inactive. The inhibition in assay [4] is 30%.

In assay [2], `O=C(NCCCn1ccnc1)c1cccnc1Cl` displayed an inhibition of 64%.

For `O=C(NCCCn1cnc(-c2ccccc2)c1)c1ccc(Cl)s1`, the result in assay [3] was inactive. The compound further showed an inhibition in assay [4] of 70%.

Consider `Cn1c(C(=O)NCCCn2ccnc2)cc2ccccc21`, for which the outcome in assay [3] was inactive. For the same compound, in assay [4], the inhibition was found to be 89%.

As for `O=C(NCCCCn1ccnc1)c1ccco1`, in assay [3], the outcome was inactive. In addition, the inhibition in assay [4] was determined as 87%.

Turning to `O=C(NCCCn1ccnc1)c1cc2ccccc2[nH]1`, the inhibition in assay [4] came out at 94%.

For the compound `Cc1nccn1CCCNC(=O)c1cc2ccccc2n1C`, in assay [3], the outcome was inactive. Further, in assay [4], the inhibition was 56%.

As to `O=C(NCCCn1ccnc1)c1ccco1`, the outcome in assay [3] was inactive. This compound also displayed an inhibition in assay [4] of 97%.

For the compound `CC(CNC(=O)c1ccc(Cl)nc1)Cn1ccnc1` (stereo unspecified), the inhibition in assay [2] is 98%.

Regarding `O=C(NCCCCCCCCn1ccnc1)c1cc2cc(Cl)ccc2[nH]1`, the IC50 in assay [1] amounted to 0.027 µM. Moreover, the inhibition in assay [2] was found to be 93%.

In the case of `O=C(NCCCCCCn1ccnc1)c1ccc(Cl)s1`, in assay [3], the outcome was inactive. In assay [1], this compound gave an IC50 of 0.2 µM. In assay [4], this compound gave an inhibition of 100%.

In the case of `O=C(NCCCn1ccnc1)c1cc2cc(Cl)ccc2s1`, the outcome in assay [3] was inactive. For the same compound, the IC50 in assay [1] stood at 0.1 µM. The compound further yielded an inhibition in assay [4] of 100%.

Turning to `O=C(NCCCn1ccnc1)c1cccnc1`, the outcome in assay [3] was inactive. In assay [4], the inhibition was determined as 83%.

In the case of `Cc1cn(CCCNC(=O)c2cc3ccccc3[nH]2)cn1`, in assay [3], the outcome was inactive. In addition, the inhibition in assay [4] amounted to 100%.

Consider `O=C(NCCCn1ccnc1)c1ccc(Cl)s1`, for which, in assay [1], the concentration for half-maximal inhibition (IC50) was 0.6 µM. Moreover, the inhibition in assay [4] is 95%.

As for `O=C(NCCn1ccnc1)c1sc2ccccc2c1Cl`, in assay [4], the inhibition amounted to 70%.

For the compound `Cc1ccc2c(Cl)c(C(=O)NCCCn3ccnc3)sc2c1`, the outcome in assay [3] was inactive. This compound also displayed an inhibition in assay [4] of 96%.

`Cc1cn(CCCNC(=O)c2cc3cc(Cl)ccc3[nH]2)cn1`: the result in assay [3] was inactive. Further, the inhibition in assay [4] was 100%.

As for `O=C(NCCCn1ccnc1)c1cccs1`, in assay [3], the outcome was inactive. The compound further showed an inhibition in assay [4] of 93%.

As for `O=C(NCCCn1ccnc1)c1ccc(Br)o1`, the result in assay [3] was inactive. This compound also gave an inhibition in assay [4] of 82%.

In turn, `CC(CCNC(=O)c1ccc(Cl)nc1)n1ccnc1` (stereo unspecified) returned a concentration for half-maximal inhibition (IC50) in assay [1] of 3 µM. The compound further had an inhibition in assay [2] of 98%.

Take `O=C(NCCCn1ccnc1)c1cc2ccccc2o1`: in assay [3], the outcome was inactive. In assay [1], this compound displayed a 50% inhibitory concentration (IC50) of 0.3 µM. For the same compound, the inhibition in assay [4] came to 97%.

For the compound `O=C(NCCCn1ccnc1)c1ccc(Cl)nc1`, the inhibition in assay [2] was 87%.

Turning to `O=C(NCCCCCn1ccnc1)c1cc2cc(Cl)ccc2[nH]1`, the IC50 in assay [1] amounted to 0.007 µM. The same compound showed an inhibition in assay [4] of 100%.
